Screening data deposited in PubChem by several laboratories.
14-3-3 Bad PPI = inhibitors of 14-3-3 zeta/Bad binding, primary screen, biochemical, TR-FRET, bovine 14-3-3 zeta | 14-3-3 protein zeta/delta (Bos taurus), P63103 | TR-FRET 14-3-3zeta/Dy647-pBad peptide displacement, 1 h | inhibition, % at 21.7 µM | 220,000 tested, 0.71% active;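 active = inhibition above about 70%, limit read from the data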;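 also: 0% = full 14-3-3 plus peptide FRET controls and 100% = background without 14-3-3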
TbMetRS inhib = T. brucei MetRS inhibitors, primary screen, biochemical, luminescence | inhibition, % at 11.9 µM | purified T. brucei MetRS, ATP depletion, Kinase-Glo luminescence | 360,000 tested, 0.4% active | methionyl-tRNA synthetase (Trypanosoma brucei brucei);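 active = inhibition above a per-plate cutoff of the control wells' mean inhibition plus 3 SD, cut at about 5.5% in these data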;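 also: 0% = DMSO wells median and 100% = median of wells with control inhibitor compound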
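System: purified T. brucei MetRS enzyme / Detection: Kinase-Glo luciferase luminescence reporting remaining unconsumed ATP / Medium: HEPES buffer with MgCl2, KCl, DTT, spermine, BSA, pyrophosphatase / Replication: singlicate, one well per compound / Evaluation: percent inhibition relative to median high and low control wells / Schedule: 2 h aminoacylation at 25 °C after 15 min preincubation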
eIF4E-4G inh = eIF4E–eIF4G protein interaction inhibitors, primary screen, biochemical, uHTS, TR-FRET, eIF4GI fragment | 220,000 tested, 0.37% active | inhibition, % at 21.7 µM | TR-FRET eIF4E-eIF4GI(517-606) binding, 2 h;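 active = inhibition above about 30%, limit read from the data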;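 also: 0% = full FRET control wells and 100% = background wells lacking eIF4GI fragment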
p97 ATPase inh = inhibitors of human p97 ATPase, primary screen, biochemical; recombinant p97 ATPase, Kinase-Glo ATP luminescence, 3 h; inhibition, % at 8 µM; 220,000 tested, 0.42% active;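 also: 0% = DMSO vehicle and 100% = wells lacking enzyme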
p47phox inh = p47phox/p22phox peptide binding inhibitors, primary screen, biochemical, uHTS, NADPH oxidase regulatory subunit. Neutrophil cytosol factor 1 (Homo sapiens), P14598. fluorescence polarization, 2 h. inhibition, % at 24.7 µM. 220,000 tested, 0.53% active. AID 1274, 2008;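 active = inhibition above about 30%, limit read from the data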;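 also: 0% = p47phox with labelled peptide and 100% = labelled peptide alone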
SUMO HTRF inh = inhibitors of in vitro SUMOylation cascade, primary screen, biochemical, HTRF, uHTS; SUMO-conjugating enzyme UBC9 (Homo sapiens), P63279; HTRF SUMOylation assay, SAE1/SAE2 + UBC9; inhibition, % at 35 µM; 290,000 tested, 0.36% active; AID 2006, 2009; in the data active = inhibition above about 50%, passing the limit was not always enough
Tb MetRS conf = T. brucei MetRS inhibitors, confirmation, biochemical, luminescence; shares compounds with TbMetRS inhib; T. brucei MetRS enzyme, luminescence (ATP depletion); inhibition, % at 11.9 µM; 1,400 tested, 93% active; in the data active = inhibition above about 7%
Jurkat cytotox = Jurkat T cell cytotoxicity, cytotoxicity control for T. brucei MetRS inhibitor project, luminescence, high throughput; inhibition, % at 8.3 µM; 1,400 tested, 12% active; Jurkat cells viability, ATP luminescence; shares compounds with TbMetRS inhib;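 also: 0% = vehicle and 100% = reference inhibitor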
Tb MetRS inh FP = T. brucei MetRS inhibitors, orthogonal assay for T. brucei MetRS inhibitor project, biochemical, fluorescence polarization; shares compounds with TbMetRS inhib; purified T. brucei MetRS; inhibition, % at 11.9 µM; 1,400 tested, 44% active; in the data active = inhibition above about 17%;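 also: 0% = vehicle wells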
Active calls of the source: *; . = no result given. Rows were chosen to be rich in hits. Some 1.6% of all compounds tested hit in one or more screens of this group. Rule as the data show it, unless noted: active = inhibition above about 15%; inactive = the rest.

SMILES	14-3-3 Bad PPI	TbMetRS inhib	eIF4E-4G inh	p97 ATPase inh	p47phox inh	SUMO HTRF inh	Tb MetRS conf	Jurkat cytotox	Tb MetRS inh FP
NC(=O)c1c(N)[nH]c(C(=O)c2ccccc2)c1-c1ccccc1Br	.	0	.	.	.	.	.	.	.
COc1ccc(-c2ccc(NCCN3CCOCC3)nn2)cc1OC	.	-1	.	.	.	13	.	.	.
COc1ccc(NC(=O)CN(C)C(=O)c2ccc3c(c2)NC(=O)CS3)cc1	.	7.9*	.	.	.	.	33*	-8	6
Cc1cccc(CN2C(=O)/C(=C\c3ccc(C(=O)NCCN4CCOCC4)cc3)Sc3ccccc32)c1	.	0	.	.	.	10	.	.	.
O=C(Cc1ccc(Br)cc1)N/N=C/c1ccc(-c2cccc(C(=O)O)c2)o1	2	6.9*	-3	4	2	17	16*	0	5
Cc1cc(C)c(S(=O)(=O)Nc2cccc(-n3cnnn3)c2)c(C)c1	.	2	.	.	.	2	.	.	.
Cc1ccc(C(=O)NCCN2C3=NC[C@H](Cc4ccc(O)cc4)N3C[C@H]2Cc2ccc(O)cc2)cc1Br	-3	0	5	.	-1	-7	.	.	.
OC(COc1ccc(Br)cc1)Cn1ccnc1 (centres undefined)	.	0	.	.	.	11	.	.	.
COc1cc(CN2CCN(Cc3ccc(C(F)(F)F)cc3)CC2)cc(OC)c1OC	.	-1	.	.	.	12	.	.	.
CCOC(=O)[C@]12CCCC=C1N(CCC1=CCCCC1)C(=O)[C@H](CC(=O)NCc1ccccc1)C2	.	0	.	.	.	.	.	.	.
C[C@H](O)[C@@H]1C(=O)N2CCc3c([nH]c4ccccc34)[C@@H]2C[C@@H]1N(C)Cc1ccc2c(c1)OCO2	.	89*	.	.	.	.	102*	0	83*
CCCCNC(=O)NC12CC3CC(CC(C3)C1)C2	1	0	-2	5	2	15	.	.	.
CC1=NN(c2ccc(C(=O)O)cc2)C(=O)/C1=C/c1ccc(-c2ccccc2F)o1	.	0	.	.	.	31	.	.	.
c1cncc(CN=C2Nc3ccccc3CS2)c1	-2	8.6*	2	7	7	3	17*	-4	9
CCn1c(COc2ccc(C)cc2)nnc1SCC(=O)Nc1ccc2c(c1)OCCO2	-6	0	-2	2	-10	1	.	.	.
Cc1ccc(C)c(C2=NNC(=NCc3ccccc3)SC2)c1	-19	0	-2	0	-3	-5	.	.	.
O=C(NC1CCCC1)c1nc(-c2ccco2)oc1-c1ccccc1	.	0	.	.	.	.	.	.	.
Cc1ccc(NC(=O)Cn2c(CCC(=O)O)ccc2-c2ccc(Cl)cc2)cc1	.	10*	.	.	.	14	34*	-6	17*
Cc1ccc(CN=C2Nc3ccccc3CS2)cc1	-1	19*	-3	2	-12	-18	32*	3	8
O=C(CN1CCN(S(=O)(=O)c2ccccc2)CC1)Nc1ccc([N+](=O)[O-])cc1	-7	0	12	3	-12	-6	.	.	.
